Data as given in ChEMBL document CHEMBL1146466, “Immunomodulatory constituents from an Ascomycete, Chaetomium seminudum” (J Nat Prod, 2004).
Values after ≈ are worked out from the molar mass of the structure shown.

How the values were obtained:
[1] = Immunosuppressive activity in BALB/c mouse splenic T lymphocytes assessed as inhibition of Con A-induced cell proliferation after 72 hrs by MTT assay; type: functional, cell-based
Method in brief: (§1)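 Splenocytes from three male BALB/c mice (7-11 weeks) at 8.0 × 10^6 cells/mL in FBS/RPMI, stimulated with LPS (B cells) or Con A (T cells) at 70% of the optimum dose from a dose-response curve. Samples were dissolved in 1.0% EtOH/medium and incubated 72 h at 37 °C in 5% CO2. MTT (5.0 mg/mL stock) was added for 4 h, formazan extracted into DMSO, and A570/630 read. Proliferation was expressed as % of no-sample control, in triplicate. IC50 came from a 7-concentration curve.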

[2] = Immunosuppressive activity in BALB/c mouse splenic B lymphocytes assessed as inhibition of LPS-induced cell proliferation after 72 hrs by MTT assay; type: functional, cell-based; method in brief: as §1

| Compound | IC50 [1] [ng/mL] | IC50 [2] [ng/mL] |
| --- | --- | --- |
| CS[C@]1(CO)NC(=O)[C@](Cc2c[nH]c3ccccc23)(SC)NC1=O [CHETOSEMINUDIN C] | > 50000 |  |
| CN1C(=O)[C@]2(Cc3cn([C@]45C[C@@]67SS[C@@](CO)(C(=O)N6[C@H]4Nc4ccccc45)N(C)C7=O)c4ccccc34)SS[C@@]1(CO)C(=O)N2C [CHETOMIN] | 170 (≈ 239 nM) | 90 (≈ 127 nM) |
| CS[C@]1(Cc2c[nH]c3ccccc23)NC(=O)[C@](CO)(SC)N(C)C1=O [CHETOSEMINUDIN B] | 24000 (≈ 63200 nM) |  |
| C=CC[C@@H]1/C=C(\C)C[C@H](C)C[C@H](OC)[C@H]2O[C@@](O)(C(=O)C(=O)N3CCCC[C@H]3C(=O)O[C@H](/C(C)=C/[C@@H]3CC[C@@H](O)[C@H](OC)C3)[C@H](C)[C@@H](O)CC1=O)[C@H](C)C[C@@H]2OC [TACROLIMUS ANHYDROUS] | 0.015 (≈ 0.0187 nM) | 1.6 (≈ 1.99 nM) |
| CN1C(=O)[C@]2(Cc3cn([C@]45C[C@@]67SSS[C@@](CO)(C(=O)N6[C@H]4Nc4ccccc45)N(C)C7=O)c4ccccc34)SS[C@@]1(CO)C(=O)N2C [CHETOSEMINUDIN A] | 180 (≈ 242 nM) | 130 (≈ 175 nM) |
| Cn1cnc([N+](=O)[O-])c1Sc1ncnc2[nH]cnc12 [AZATHIOPRINE] | 2700 (≈ 9740 nM) | 2700 (≈ 9740 nM) |
